A short description of data set [1]: Stability of the compound assessed as human e-NPP3-mediated compound hydrolysis by HPLC analysis. It counts as ADME.
Data set [2] can be described thus: Stability of the compound assessed as human e-NPP1-mediated hydrolysis at pH 8.5 after 20 mins by HPLC analysis. It counts as ADME. Particulars: buffer, pH 8.5, 20 min. The essentials: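 Human NPP1 preparation preincubated 3 min at 37 °C in 1 mM CaCl2, 200 mM NaCl, 10 mM KCl, 100 mM Tris, pH 8.5. Started with 0.2 mM dinucleotide solution (added volume) and stopped after 20 min in ice-cold perchloric acid. Neutralised with KOH, then NMP formation followed by HPLC. Percent substrate hydrolysed is the mean of two experiments run in triplicate.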

Data set [3] in a line: Chemical stability of the compound at physiological conditions. Format: physicochemical.
Data set [4] in a line: Chemical stability of the compound at pH mimicking gastric juice acidity. It counts as physicochemical. Particulars: simulated gi fluid.
Data set [5] has as its target P2Y purinoceptor 1 (Meleagris gallopavo) (UniProt P49652). Description: Agonist activity at turkey P2Y purinoceptor 1 expressed in human 1321N1 cells assessed as increase in intracellular calcium concentration by spectrofluorimetry. It counts as functional, cell-based.
For data set [6], the target named is T1, P2Y purinoceptor 2 (Homo sapiens, UniProt P41231). Description: Agonist activity at human P2Y purinoceptor 2 expressed in human 1321N1 cells assessed as increase in intracellular calcium concentration by spectrofluorimetry. Format: functional, cell-based.
Data set [7] in a line: Selectivity ratio of EC50 for rat P2Y purinoceptor 6 receptor to EC50 for turkey P2Y purinoceptor 1 receptor. The method in brief:
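1321N1 astrocytoma cells lacking endogenous P2Y receptors, stably transfected with turkey P2Y1, human P2Y2, human P2Y4 or rat P2Y6, grown in DMEM with 5% FBS, penicillin/streptomycin and 500 µg/mL G-418. Fura-2-loaded cell suspensions were exposed at 37 °C in 10 mM Hepes-buffered saline, pH 7.4, with 1 mM CaCl2 and 1 mM MgCl2. Peak [Ca2+]i rise by dual-excitation spectrofluorometry across concentrations; EC50 from curve fits; three experiments on separate days per subtype.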

In data set [8] the target is P2Y purinoceptor 1 (Meleagris gallopavo) (UniProt P49652). Description: Antagonist activity at turkey P2Y purinoceptor 1 expressed in human 1321N1 cells assessed as inhibition of 2-Sme-ADP-induced increase in intracellular calcium concentration by spectrofluorimetry. It counts as functional, cell-based. The essentials: (§1)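 Fura-2-loaded 1321N1 transfectants (turkey P2Y1, human P2Y2/P2Y4, rat P2Y6) in Hepes-buffered saline, pH 7.4, at 37 °C. Analogues were tested against equimolar reference agonist: 2-MeS-ADP for P2Y1, UTP for P2Y2/4, UDP for P2Y6. Blockade of the [Ca2+]i rise was followed by dual-excitation spectrofluorometry.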

In data set [9] the target is P2Y purinoceptor 6 (Rattus norvegicus) (UniProt Q63371). Description: Antagonist activity at rat P2Y purinoceptor 6 expressed in human 1321N1 cells assessed as inhibition of UDP-induced increase in intracellular calcium concentration by spectrofluorimetry. It counts as functional, cell-based. The essentials: as §1
The target is the same in data set [10]. Description: Agonist activity at rat P2Y purinoceptor 6 expressed in human 1321N1 cells assessed as increase in intracellular calcium concentration at 100 uM by spectrofluorimetry. It counts as functional, cell-based.
The target in data set [11] is T1, P2Y purinoceptor 2. Description: Antagonist activity at human P2Y purinoceptor 2 expressed in human 1321N1 cells assessed as inhibition of UTP-induced increase in intracellular calcium concentration by spectrofluorimetry. It counts as functional, cell-based. The essentials:
as §1

In the next data set the target is P2Y purinoceptor 4 (Homo sapiens, UniProt P51582). Description: Antagonist activity at human P2Y purinoceptor 4 expressed in human 1321N1 cells assessed as inhibition of UTP-induced increase in intracellular calcium concentration by spectrofluorimetry. Format: functional, cell-based. The method in brief:
as §1

The target of data set [12] is P2Y purinoceptor 1 (Meleagris gallopavo) (UniProt P49652). Description: Agonist activity at turkey P2Y purinoceptor 1 expressed in human 1321N1 cells assessed as increase in intracellular calcium concentration at 100 uM by spectrofluorimetry. Format: functional, cell-based.
For data set [13], the target named is T1, P2Y purinoceptor 2. Description: Agonist activity at human P2Y purinoceptor 2 expressed in human 1321N1 cells assessed as increase in intracellular calcium concentration at 100 uM by spectrofluorimetry. Format: functional, cell-based.

Calls of active or inactive are those of the source. No cut-off for these calls is given here.

P2Y purinoceptor 1 (Meleagris gallopavo), sequence (P49652 whole entry): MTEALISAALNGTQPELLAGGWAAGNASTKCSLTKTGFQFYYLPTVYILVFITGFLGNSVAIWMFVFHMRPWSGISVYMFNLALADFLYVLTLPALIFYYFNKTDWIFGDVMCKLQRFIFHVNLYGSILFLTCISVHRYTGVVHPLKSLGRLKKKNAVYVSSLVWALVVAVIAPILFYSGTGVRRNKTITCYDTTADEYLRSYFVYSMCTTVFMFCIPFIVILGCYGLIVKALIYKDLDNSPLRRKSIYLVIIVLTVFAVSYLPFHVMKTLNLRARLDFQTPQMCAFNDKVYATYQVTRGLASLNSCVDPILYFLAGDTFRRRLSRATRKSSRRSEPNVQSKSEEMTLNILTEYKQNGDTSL
P2Y purinoceptor 6 (Rattus norvegicus), sequence (Q63371 whole entry): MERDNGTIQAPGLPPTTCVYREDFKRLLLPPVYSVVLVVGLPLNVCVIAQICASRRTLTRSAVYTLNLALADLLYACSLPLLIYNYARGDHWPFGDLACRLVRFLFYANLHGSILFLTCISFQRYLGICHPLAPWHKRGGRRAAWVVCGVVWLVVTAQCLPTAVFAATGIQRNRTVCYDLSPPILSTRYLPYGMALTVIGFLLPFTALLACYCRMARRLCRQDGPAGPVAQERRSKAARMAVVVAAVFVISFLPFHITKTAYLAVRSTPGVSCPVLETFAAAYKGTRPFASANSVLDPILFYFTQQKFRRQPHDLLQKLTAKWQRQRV
P2Y purinoceptor 4, sequence (P51582 whole entry): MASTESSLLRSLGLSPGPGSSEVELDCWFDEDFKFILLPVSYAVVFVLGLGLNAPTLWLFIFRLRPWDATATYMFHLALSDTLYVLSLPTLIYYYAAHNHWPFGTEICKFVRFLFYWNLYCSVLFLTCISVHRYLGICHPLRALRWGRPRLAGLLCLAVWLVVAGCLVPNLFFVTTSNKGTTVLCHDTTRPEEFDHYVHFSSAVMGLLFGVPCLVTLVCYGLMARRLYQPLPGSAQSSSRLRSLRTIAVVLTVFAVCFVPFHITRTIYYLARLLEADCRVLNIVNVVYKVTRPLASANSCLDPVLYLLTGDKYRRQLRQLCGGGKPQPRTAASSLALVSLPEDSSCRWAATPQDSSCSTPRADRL
T1 sequence (P41231 whole entry): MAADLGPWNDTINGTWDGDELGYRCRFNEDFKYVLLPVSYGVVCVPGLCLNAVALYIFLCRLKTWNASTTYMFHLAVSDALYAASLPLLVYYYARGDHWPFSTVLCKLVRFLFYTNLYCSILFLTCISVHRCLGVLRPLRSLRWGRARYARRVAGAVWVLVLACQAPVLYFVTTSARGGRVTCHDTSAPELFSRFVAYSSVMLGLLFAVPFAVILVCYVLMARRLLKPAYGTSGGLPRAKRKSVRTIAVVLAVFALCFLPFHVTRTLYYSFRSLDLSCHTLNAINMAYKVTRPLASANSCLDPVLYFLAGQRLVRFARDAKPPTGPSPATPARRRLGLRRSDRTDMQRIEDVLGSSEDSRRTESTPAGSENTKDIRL

For the compound `BP(=O)(OP(=O)(O)OC[C@H]1O[C@@H](n2cnc3c(N)ncnc32)[C@H](O)[C@@H]1O)OP(=O)(O)OC[C@H]1O[C@@H](n2cnc3c(N)ncnc32)[C@H](O)[C@@H]1O.CCCCN(CCCC)CCCC.CCCCN(CCCC)CCCC.CCCCN(CCCC)CCCC`, the Stability entry in data set [1], in [2], in data set [3] and in data set [4] was “Stable” throughout.

`BP(=O)(OP(=O)(O)OP(=O)(O)OC[C@H]1O[C@@H](n2cnc3c(N)ncnc32)[C@H](O)[C@@H]1O)OP(=O)(O)OP(=O)(O)OC[C@H]1O[C@@H](n2cnc3c(N)ncnc32)[C@H](O)[C@@H]1O.CCCCN(CCCC)CCCC.CCCCN(CCCC)CCCC.CCCCN(CCCC)CCCC.CCCCN(CCCC)CCCC.CCCCN(CCCC)CCCC`: the Stability entry is “Unstable” in data set [2], “Stable” in data set [3] and “Stable” in data set [4]. Also, the result in [5] was Active. For the same compound, the result at P2Y purinoceptor 2 [6] was inactive.

As to `BP(=O)(OP(=O)(O)OP(=O)(O)OC[C@H]1O[C@@H](n2ccc(=O)[nH]c2=O)[C@H](O)[C@@H]1O)OP(=O)(O)OP(=O)(O)OC[C@H]1O[C@@H](n2ccc(=O)[nH]c2=O)[C@H](O)[C@@H]1O.CCCCN(CCCC)CCCC.CCCCN(CCCC)CCCC.CCCCN(CCCC)CCCC.CCCCN(CCCC)CCCC.CCCCN(CCCC)CCCC`, the Stability entry in data set [2], in [3] and in data set [4] was “Stable” each time. Besides, the result (in data set [5]; on P2Y purinoceptor 2 [6]) was inactive.

Consider `BP(=O)(OP(=O)(O)OC[C@H]1O[C@@H](n2cnc3c(N)ncnc32)[C@H](O)[C@@H]1O)OP(=O)(O)OP(=O)(O)OC[C@H]1O[C@@H](n2ccc(=O)[nH]c2=O)[C@H](O)[C@@H]1O.CCCCN(CCCC)CCCC.CCCCN(CCCC)CCCC.CCCCN(CCCC)CCCC.CCCCN(CCCC)CCCC` (mixture of isomers), for which the Ratio EC50 in [7] worked out at 42.

As for `BP(=O)(OP(=O)(O)OC[C@H]1O[C@@H](n2cnc3c(N)ncnc32)[C@H](O)[C@@H]1O)OP(=O)(O)OP(=O)(O)OC[C@H]1O[C@@H](n2cnc3c(N)ncnc32)[C@H](O)[C@@H]1O.CCCCN(CCCC)CCCC.CCCCN(CCCC)CCCC.CCCCN(CCCC)CCCC.CCCCN(CCCC)CCCC` (stereo in doubt; 6A), the outcome (in data set [8]; in data set [9]; at P2Y purinoceptor 2 [11]; on P2Y purinoceptor 4) was inactive. Besides, in data set [10], the result was Active.

For `BP(=O)(OP(=O)(O)OC[C@H]1O[C@@H](n2cnc3c(N)ncnc32)[C@H](O)[C@@H]1O)OP(=O)(O)OP(=O)(O)OC[C@H]1O[C@@H](n2cnc3c(N)ncnc32)[C@H](O)[C@@H]1O.CCCCN(CCCC)CCCC.CCCCN(CCCC)CCCC.CCCCN(CCCC)CCCC.CCCCN(CCCC)CCCC` (stereo in doubt; 6B), the outcome (in data set [8]; in data set [9]; at P2Y purinoceptor 2 [11]; at P2Y purinoceptor 4) was inactive. Besides, the result in data set [10] was Active.

`BP(=O)(OP(=O)(O)OC[C@H]1O[C@@H](n2ccc(=O)[nH]c2=O)[C@H](O)[C@@H]1O)OP(=O)(O)OP(=O)(O)OC[C@H]1O[C@@H](n2ccc(=O)[nH]c2=O)[C@H](O)[C@@H]1O.CCCCN(CCCC)CCCC.CCCCN(CCCC)CCCC.CCCCN(CCCC)CCCC.CCCCN(CCCC)CCCC` (stereo in doubt; 7A): the outcome (in data set [8]; in [9]; at P2Y purinoceptor 2 [11]; at P2Y purinoceptor 4) was inactive. For the same compound, the outcome (in [12]; at P2Y purinoceptor 2 [13]) was Active.

Consider `BP(=O)(OP(=O)(O)OC[C@H]1O[C@@H](n2ccc(=O)[nH]c2=O)[C@H](O)[C@@H]1O)OP(=O)(O)OP(=O)(O)OC[C@H]1O[C@@H](n2cnc3c(N)ncnc32)[C@H](O)[C@@H]1O.CCCCN(CCCC)CCCC.CCCCN(CCCC)CCCC.CCCCN(CCCC)CCCC.CCCCN(CCCC)CCCC` (stereo in doubt; 9A), for which the outcome (in [8]; in data set [9]; at P2Y purinoceptor 2 [11]; at P2Y purinoceptor 4) was inactive. At P2Y purinoceptor 2 [13], the result was Active.

As to `BP(=O)(OC[C@H]1O[C@@H](n2ccc(=O)[nH]c2=O)[C@H](O)[C@@H]1O)OP(=O)(O)OP(=O)(O)OP(=O)(O)OC[C@H]1O[C@@H](n2ccc(=O)[nH]c2=O)[C@H](O)[C@@H]1O.CCCCN(CCCC)CCCC.CCCCN(CCCC)CCCC.CCCCN(CCCC)CCCC.CCCCN(CCCC)CCCC` (stereo in doubt; 13A), the outcome (in data set [8]; in [9]; at P2Y purinoceptor 2 [11]; on P2Y purinoceptor 4) was inactive. Moreover, the result on P2Y purinoceptor 2 [13] was Active.

(Values after ChEMBL document CHEMBL1949525, “Boranophosphate isoster controls P2Y-receptor subtype selectivity and metabolic stability of dinucleoside polyphosphate analogues” (J Med Chem, 2012).)
